Active and inactive are the calls of the source. No cut-off for these calls is given here.

The subject of data set [1] is MDA-MB-435. The data set is described as follows: Inhibition of cell migration in human MDA-MB-435 cells expressing SK3 channel at 1 uM measured after 24 hrs. The format is functional. The method, boiled down: (§1)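 Transwell migration through […] pore inserts in 24-well plates, using MDA-MB-435s expressing endogenous SK3 (SK3+) or not (SK3-); DMSO stock 10 mM. Results relative to control, mean ± S.E.M.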

Data set [2] deals with MDA-MB-435. In words: Inhibition of cell migration in human MDA-MB-435 cells expressing SK3 channel at 0.3 uM measured after 24 hrs. The format is functional. The method, boiled down: as §1
Data set [3] has as its system MDA-MB-435. In words: Inhibition of cell migration in human MDA-MB-435 cells at 1 uM measured after 24 hrs. The format is functional, cell-based. Summed up: as §1
The test system of data set [4] is MDA-MB-435. The data set is described as follows: Cytotoxicity against human MDA-MB-435 cells at 1 uM incubated for 48 hrs by MTT assay. The format is cell-based. The settings on record: mda-mb-435, 48 h.
Data set [5] is described as follows: Drug uptake in plasma membrane of human MDA-MB-231 cells at 1 uM measured after 45 mins by fluorescence imaging analysis. Type of data set: ADME, cell membranes, Cell membrane. The settings on record: mda-mb-231, 0.75 h.
A short description of data set [6]: Drug uptake in human MDA-MB-231 cells at 1 uM after 2 hrs by fluorescence imaging analysis. Type of data set: ADME, cell-based. As to conditions: mda-mb-231, 2 h. Summed up: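 Breast cancer cells seeded at 100.000 per 35 mm dish in serum-supplemented DMEM, treated 24 h after seeding; medium swapped to serum-free DMEM before adding compound. Wide-field microscope, 20× oil objective, excitation 340 nm, excimer emission imaged 468–552 nm; same field imaged every 15 min from 60 to 165 min after addition.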

Data set [7] concerns the target Small conductance calcium-activated potassium channel protein 3 (Homo sapiens) (UniProt Q9UGI6). In words: Inhibition of SK3 (unknown origin) assessed as reduction in SK3 expression in presence of proteinase K. The method, boiled down: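 Cell-surface expression by proteinase K cleavage: cells incubated with or without […] proteinase K at 37 °C for 30 min, quenched with ice-cold PBS with 6 mM PMSF and 25 mM EDTA; western blot, full-length SK3 75 kDa, surface-cleaved band 55 kDa.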

Data set [8] in a line: Fluorescence property of compound in egg-PC based liposomes assessed as liposomal integration at 0.2 uM added before liposome formation by fluorescence spectra analysis. The format is physicochemical. As to conditions: artificial membrane. The method, boiled down:
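Pre-insertion: methanol stock (50 mM) added to egg-PC lipids before solvent evaporation, then liposomes formed; final compound 0.2 at lipid 8 or 40 (lipid/compound ratios 40 or 200).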

Data set [9] in a line: Fluorescence property of compound in preformed egg-PC based liposomes assessed as liposomal integration at 0.2 uM by fluorescence spectra analysis. Type of data set: physicochemical. As to conditions: artificial membrane. The method, boiled down:
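Post-insertion: compound from methanol stock (50 mM) added to preformed, sonicated egg-PC liposomes; final compound 0.2 at lipid 8 or 40 (lipid/compound ratios 40 or 200).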

The target in data set [10] is Small conductance calcium-activated potassium channel protein 3 (Rattus norvegicus) (UniProt P70605). The data set is described as follows: Inhibition of recombinant rat SK3 expressed in HEK293 cells assessed as reduction in channel current at 10 uM and holding potential at 0 mV by whole cell patch clamp method relative to control. Type of data set: cell-based.
Chain of Small conductance calcium-activated potassium channel protein 3 (Rattus norvegicus) (P70605 whole entry): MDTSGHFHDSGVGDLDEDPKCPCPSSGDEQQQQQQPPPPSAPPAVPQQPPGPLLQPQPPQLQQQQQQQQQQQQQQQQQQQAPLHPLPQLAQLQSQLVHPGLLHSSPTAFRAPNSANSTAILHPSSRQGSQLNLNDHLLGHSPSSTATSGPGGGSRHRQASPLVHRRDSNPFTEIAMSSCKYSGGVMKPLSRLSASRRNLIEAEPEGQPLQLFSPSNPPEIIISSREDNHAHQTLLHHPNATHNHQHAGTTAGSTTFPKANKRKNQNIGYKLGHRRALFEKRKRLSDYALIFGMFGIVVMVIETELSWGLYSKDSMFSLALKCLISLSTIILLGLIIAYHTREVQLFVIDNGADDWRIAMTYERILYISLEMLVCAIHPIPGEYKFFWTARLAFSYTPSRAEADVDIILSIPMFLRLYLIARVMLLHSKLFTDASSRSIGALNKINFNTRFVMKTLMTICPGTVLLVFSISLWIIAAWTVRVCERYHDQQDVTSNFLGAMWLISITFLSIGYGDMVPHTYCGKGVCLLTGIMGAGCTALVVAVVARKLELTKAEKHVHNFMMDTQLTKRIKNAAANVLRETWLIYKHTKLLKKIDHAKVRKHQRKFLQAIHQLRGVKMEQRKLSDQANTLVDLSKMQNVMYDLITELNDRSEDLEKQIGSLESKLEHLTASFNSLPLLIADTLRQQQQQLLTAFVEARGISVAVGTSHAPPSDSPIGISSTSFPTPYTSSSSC
For data set [11] the target is unchanged. In words: Inhibition of recombinant rat SK3 expressed in HEK293T cells assessed as reduction in channel current at 10 uM and holding potential at 0 mV by whole cell patch clamp method relative to control. Type of data set: cell-based.

Chain of Small conductance calcium-activated potassium channel protein 3 (Homo sapiens) (Q9UGI6 whole entry): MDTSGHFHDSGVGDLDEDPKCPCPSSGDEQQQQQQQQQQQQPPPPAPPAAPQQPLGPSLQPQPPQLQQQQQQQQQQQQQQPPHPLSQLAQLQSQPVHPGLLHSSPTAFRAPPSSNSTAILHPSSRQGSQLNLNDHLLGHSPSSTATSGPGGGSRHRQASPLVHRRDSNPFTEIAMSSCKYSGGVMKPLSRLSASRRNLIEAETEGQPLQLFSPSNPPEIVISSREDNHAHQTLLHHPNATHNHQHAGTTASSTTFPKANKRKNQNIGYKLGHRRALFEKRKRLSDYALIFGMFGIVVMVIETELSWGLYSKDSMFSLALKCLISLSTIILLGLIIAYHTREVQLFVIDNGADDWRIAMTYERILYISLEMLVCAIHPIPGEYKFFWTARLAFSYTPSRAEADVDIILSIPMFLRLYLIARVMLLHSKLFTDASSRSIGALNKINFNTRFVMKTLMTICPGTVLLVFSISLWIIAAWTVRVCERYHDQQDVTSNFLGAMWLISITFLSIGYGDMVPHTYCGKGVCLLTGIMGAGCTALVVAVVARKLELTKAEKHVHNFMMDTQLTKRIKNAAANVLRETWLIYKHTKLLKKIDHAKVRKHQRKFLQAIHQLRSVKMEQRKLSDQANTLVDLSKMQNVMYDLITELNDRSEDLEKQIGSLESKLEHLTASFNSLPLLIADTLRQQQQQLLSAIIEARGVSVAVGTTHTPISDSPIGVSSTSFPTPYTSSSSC

Turning to `COC(COCCCCCCCCCCCc1ccc2ccc3cccc4ccc1c2c34)CO[C@@H]1O[C@H](CO)[C@@H](O[C@@H]2O[C@H](CO)[C@H](O)[C@H](O)[C@H]2O)[C@H](O)[C@H]1O` (mixture of isomers), the inhibition at 1 µM with MDA-MB-435 [1] was -32.5%. In addition, the inhibition result (in the data set with MDA-MB-435 [2]; in the data set with MDA-MB-435 [3]; in data set [7]) was “inactive” throughout. The Activity entry in the data set on MDA-MB-435 [4] is given as “Non-Toxic”; in [8] it was “Active”; in data set [9], “Active”. Further, the Drug uptake entry in data set [5] and in [6] was “Active” in each case.

On to `CCCCCCCCCCCCCCCCOCC(CO[C@@H]1O[C@H](CO)[C@@H](O[C@@H]2O[C@H](CO)[C@H](O)[C@H](O)[C@H]2O)[C@H](O)[C@H]1O)OC` (stereo not given in full), for which, in the data set with MDA-MB-435 [2], the inhibition at 0.3 µM amounted to 50%. For the same molecule, in data set [7], the inhibition entry is “inactive”. Besides, the inhibition in [10] is 73%.

For the molecule `COC(COCCCCc1ccc2ccc3cccc4ccc1c2c34)CO[C@@H]1O[C@H](CO)[C@@H](O[C@@H]2O[C@H](CO)[C@H](O)[C@H](O)[C@H]2O)[C@H](O)[C@H]1O` (mixture of isomers), in data set [11], the inhibition entry is “inactive”. In addition, the Activity entry was “Non-Toxic” with MDA-MB-435 [4], “Not Active” in data set [8] and “Not Active” in data set [9].

Regarding `COC(COCCCCCCCCCCCCCCCCc1ccc2ccc3cccc4ccc1c2c34)CO[C@@H]1O[C@H](CO)[C@@H](O[C@@H]2O[C@H](CO)[C@H](O)[C@H](O)[C@H]2O)[C@H](O)[C@H]1O` (mixture of isomers), the inhibition entry in data set [11] was “inactive”. The Activity result is given as “Non-Toxic” in the data set on MDA-MB-435 [4], “Active” in data set [8] and “Active” in data set [9].

For the origin of these results see ChEMBL document CHEMBL4732058, “Development of pyrene-based fluorescent ether lipid as inhibitor of SK3 ion channels” (Eur J Med Chem, 2021).
